High-throughput results as filed in PubChem.
Only some compounds are listed: those with a hit (about 2.3% of all), similar ones and a draw of the others.
PAFAH1B3 inh – blocks human PAF acetylhydrolase 1B catalytic subunit 3. Q15102. recombinant PAFAH1B3, FP-rhodamine probe, fluorescence polarization. inhibition, % at 3.39 µM. actives 0.28% (n = 340,000);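 active = inhibition above the screen-wide average of all tested compounds plus 3 SD, cut at about 25% in these data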;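 also: 0% = enzyme with DMSO only and 100% = wells lacking PAFAH1B3 protein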
Target sequence (Q15102 whole entry, looked up): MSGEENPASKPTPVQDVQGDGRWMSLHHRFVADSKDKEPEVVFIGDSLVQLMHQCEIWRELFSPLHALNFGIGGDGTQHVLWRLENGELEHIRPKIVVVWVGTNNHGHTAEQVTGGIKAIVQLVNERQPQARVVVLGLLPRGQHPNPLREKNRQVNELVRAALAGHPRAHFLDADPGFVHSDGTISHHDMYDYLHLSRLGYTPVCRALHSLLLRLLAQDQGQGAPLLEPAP
TDP2 inh – blocks human TDP2 phosphodiesterase activity | O95551 | recombinant TDP2, T5PNP hydrolysis, p-nitrophenol absorbance 415 nm | inhibition, % at 12.8 µM | actives 0.34% (n = 370,000);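 active = inhibition above the mean of all tested compounds plus 3 SD, set per campaign, cut at about 25% in these data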;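 also: 0% = DMSO with enzyme and 100% = buffer with substrate but no TDP2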
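System – recombinant human TDP2 · Quantity – TDP2 enzyme at 120 nM final · Doses – single concentration, 12.8 µM nominal, with 1% DMSO · Incubation – 2 h at 37 °C · Measured by – epi absorbance of p-nitrophenol freed from T5PNP by hydrolysis · Read-out – % inhibition relative to enzyme-containing and enzyme-free wells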
PAFAH2 FP inh – inhibitors of human PAFAH2. recombinant PAFAH2, FP-rhodamine activity probe, fluorescence polarization. AID 492956. inhibition, % at 3.39 µM. actives 0.99% (n = 340,000). Q99487;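 active = inhibition above the mean over all tested compounds plus 3 SD, cut at about 30% in these data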;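 also: inhibitors block probe labeling of enzyme so polarization drops; 0% = enzyme with DMSO and 100% = wells lacking PAFAH2 protein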
PAFAH1B2 inh – PAFAH1B2 (human) inhibition. inhibition, % at 3.39 µM. AID 492953. recombinant PAFAH1B2, FP-rhodamine activity probe, fluorescence polarization. actives 1.2% (n = 340,000). P68402;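 active = inhibition above the mean of all tested compounds plus 3 SD, cut at about 24% in these data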;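 also: 0% = enzyme with DMSO and 100% = wells lacking PAFAH1B2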
Target sequence (P68402 whole entry, looked up): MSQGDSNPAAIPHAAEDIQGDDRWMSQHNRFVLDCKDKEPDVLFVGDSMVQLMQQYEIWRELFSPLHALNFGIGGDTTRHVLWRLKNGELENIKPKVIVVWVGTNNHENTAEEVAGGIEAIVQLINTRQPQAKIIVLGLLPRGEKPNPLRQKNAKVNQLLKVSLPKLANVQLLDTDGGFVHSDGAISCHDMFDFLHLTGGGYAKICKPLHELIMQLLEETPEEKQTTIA
Apaf-1 inh – inhibitors of human Apaf-1 apoptosome; reconstituted apoptosome caspase-3 activity, DEVD-Rh110 fluorescence; actives 0.71% (n = 330,000); O14727; inhibition, % at 20 µM; AID 489030; active = inhibition of at least 40% at 20 µM;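 also: plate controls were DMSO wells for no effect and DEVD-CHO caspase inhibitor wells for full effect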
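Medium: Hepes buffer, pH 7.5 / System: biochemical Apaf-1 apoptosome reconstitution / Measured by: Rh110 fluorescence, excitation 480 nm, emission 540 nm / Times: compound with Apaf-1, dATP, procaspase-3 30 min, then 50 min reaction, room temperature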
Apaf-1 inh conf2 – Apaf-1 inhibition, single-dose confirmed; reconstituted apoptosome, caspase-3 DEVD-Rh110 fluorescence; shares compounds with Apaf-1 inh; actives 25% (n = 1,800); inhibition, % at 20 µM;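 active = mean inhibition of at least 40% at 20 µM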;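 also: plate controls were DMSO wells for no effect and DEVD-CHO caspase inhibitor control wells for full effect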
Rh110 interf inh – interferes with Rh110 fluorescence, flagging false Apaf-1 inhibitors; shares compounds with Apaf-1 inh; Rh110 fluorescence interference, quenched caspase reaction; activation (fluorescence interference), % at 20 µM; 1,800 tested, under 10 active; AID 504615;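 active = signal rise of 40% or more at 20 µM, treated as a fluorescence artifact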
Apaf1 inh interf – shows fluorescence interference in the Apaf-1 inhibitor assay format. fluorescence interference counterscreen, Apaf-1 assay format. shares compounds with Apaf-1 inh. 460 tested, under 10 active. AID 588538. IC50, µM; call rule not given here
Active calls of the source: *; nt = not tested or not shown.

SMILES | PAFAH1B3 inh | TDP2 inh | PAFAH2 FP inh | PAFAH1B2 inh | Apaf-1 inh | Apaf-1 inh conf2 | Rh110 interf inh | others
c1ccc(-c2cn3nc4c(nc3n2)CCCC4)cc1 | 2.0 | 3.4 | 12.3 | -1.9 | 57.3* | 27.1 | 4.1
CCN(CC)S(=O)(=O)c1ccc(C)c(NC(=O)COC(=O)CCC(=O)c2cccs2)c1 | -0.6 | -9.4 | 9.4 | -0.3 | 2.8 | nt | nt
CSCCC(NC(=O)c1ccccc1Br)C(=O)N1CCN(C(C)=O)CC1 (stereo unspecified) | 3.5 | -3.2 | 1.0 | 4.1 | 48.1* | 37.3 | -1.1
O=C1Cc2cc(S(=O)(=O)N3CCNCC3)ccc2N1 | 2.2 | 2.0 | 3.2 | 5.2 | 40.1* | 10.3 | 6.3
CCOC(=O)C1CCCN(C(=O)c2cccc(S(=O)(=O)N(C)c3c(C)n(C)n(-c4ccccc4)c3=O)c2)C1 (stereo unspecified) | -3.1 | 5.9 | -0.5 | -3.6 | 49.1* | 32.8 | 6.7
CCCn1nc(C(=O)Nc2ccc(-n3cnnn3)cc2)c2ccccc2c1=O | -6.4 | -1.4 | -0.9 | 4.6 | 70.6* | 8.2 | 5.2
COc1ccc(CN2CN3Cc4ccc(C)cc4C3CS2(=O)=O)cc1 (stereo unspecified) | nt | -6.8 | nt | nt | nt | nt | nt
c1ccc(CC2CCN(c3nc4ccccc4n4nnnc34)CC2)cc1 | -2.2 | 6.6 | -9.3 | -2.6 | 57.6* | 17.4 | 10.8
Cc1ccc(NC(=S)Nc2cccc3cnccc23)cc1 | 8.7 | 8.2 | 1.4 | 6.3 | 96.2* | 19.5 | -1.4
COC(=O)C1=C(C)N(Cc2ccccc2)C(=NCc2ccc(OC)cc2)N[C@H]1c1ccccc1 | -6.3 | -3.7 | -4.4 | 0.3 | 51.3* | 12.1 | 6.1
CC1CCCCC1NC(=O)CSc1nnc(COc2ccccc2Cl)o1 (stereo unspecified) | -0.4 | -17.3 | 4.1 | 2.9 | 7.0 | nt | nt
COC(=O)C1CN(CCc2ccccc2)CCS(=O)(=O)N1Cc1ccc(C(F)(F)F)cc1 (stereo unspecified) | nt | -2.1 | nt | nt | nt | nt | nt
CCOC(=O)c1c(-c2ccc(-c3ccccc3)cc2)csc1NC(=O)CNCCN(C)C | 14.4 | -9.4 | 0.2 | 8.1 | 42.2* | 47.4* | 5.3 | Apaf1 inh interf=>100
CC(=O)N1CCN(C(=S)Nc2ccc(SC(F)F)cc2)CC1 | 1.7 | 0.2 | -2.4 | 0.9 | 96.0* | 14.4 | 10.6
CC1CCN(S(=O)(=O)c2ccc3c4c2CC(=O)N4CC(C)S3)CC1 (stereo unspecified) | -4.7 | 5.2 | 61.9* | 16.2 | 94.4* | 86.5* | -0.9 | Apaf1 inh interf=>100
COc1ccccc1N=Nc1ccc(O)c2ncccc12 | 18.4 | 12.3 | 6.4 | 5.6 | 90.0* | 31.5 | 14.5
COC(=O)C1=C(C)N(Cc2ccccc2)C(=NCCc2c[nH]c3ccccc23)N[C@H]1c1cccc(C(F)(F)F)c1 | 6.8 | nt | -0.3 | -0.7 | 78.0* | 42.7* | 0.5 | Apaf1 inh interf=>100
CC(C)NC(=O)N(C)C[C@H]1Oc2c(NC(=O)Nc3ccc(C(F)(F)F)cc3)cccc2C(=O)N([C@H](C)CO)C[C@@H]1C | -4.8 | -1.4 | 0.8 | 1.2 | 11.0 | nt | nt
CC(C)(C)OC(=O)NCCc1ccccc1/C=C/S(=O)(=O)NCc1ccccc1 | nt | 0.3 | nt | nt | nt | nt | nt
O=C1C(NS(=O)(=O)c2cccs2)=C(N2CCN(c3cccc(Cl)c3)CC2)C(=O)c2ccccc21 | 16.5 | 4.2 | 6.9 | 11.4 | 57.8* | 33.2 | 13.6
O=C(NC1CCCCN(Cc2cccc(Cl)c2)C1=O)c1ccccc1 (stereo unspecified) | nt | 2.6 | nt | nt | nt | nt | nt
COc1ccc(/C=C/C(=O)OCC(=O)Nc2cc(C(N)=O)cc(C(N)=O)c2)cc1 | 6.4 | 5.6 | -3.5 | -4.2 | 11.3 | nt | nt
CC(=O)N1CCOc2ccc(S(=O)(=O)N3CCC(C(=O)Nc4ccc(C)cc4)CC3)cc21 | 1.8 | -15.7 | -4.8 | 4.9 | 4.0 | nt | nt
O=C(c1cccc(Oc2ccccc2)c1)N1CCC(Oc2cccnc2)CC1 | nt | 9.6 | nt | nt | nt | nt | nt
COC(=O)[C@]12C[C@H](CC(=O)NCc3cccs3)C(=O)N(Cc3cccc4ccccc34)C1=C[C@H](C(C)C)O[C@@H]2C1CC1 | nt | -5.2 | nt | nt | nt | nt | nt
SMILES | PAFAH1B3 inh | TDP2 inh | PAFAH2 FP inh | PAFAH1B2 inh | Apaf-1 inh | Apaf-1 inh conf2 | Rh110 interf inh | others
O=C(c1ccco1)N1CCN(C(=O)c2cn(-c3ccccc3)nc2-c2ccc(F)cc2)CC1 | 17.4 | -6.4 | 4.2 | 4.5 | 72.0* | 15.2 | 6.1
O=c1cc(N/N=C/c2ccccc2)[nH]c(=O)[nH]1 | 3.9 | 0.0 | 4.7 | 8.4 | 68.2* | 43.1* | 7.6 | Apaf1 inh interf=>100
CC1=C(O)C(=O)C(C2=C(O)C(=O)C(C)=C(O)C2=O)=C(O)C1=O | 18.4 | -6.0 | 6.2 | 5.7 | nt | nt | nt
On1c(-c2ccccc2)nc2ccccc21 | 11.5 | -13.9 | 0.9 | -0.7 | -8.0 | nt | nt
O=C(Oc1ccc[nH]c1=O)c1cc([N+](=O)[O-])cc([N+](=O)[O-])c1 | 12.4 | 12.3 | -4.9 | 4.9 | 93.4* | 12.4 | 6.5
CCOC(=O)[C@]12CCCC3=C1N(CCC3)C(=O)[C@@H](CC(=O)N1CCN(C(=O)C3CC3)CC1)C2 | nt | 7.8 | nt | nt | nt | nt | nt
CCc1ccc(OCC(O)CN2CCC(CN3C(=O)c4cccc5cccc(c45)C3=O)CC2)cc1 (stereo unspecified) | 2.8 | 1.4 | 6.2 | 7.2 | 42.0* | 13.3 | -9.8
Cn1c(SCC(=O)n2c3c(c4ccccc42)CCCC3)nnc1-c1ccccc1 | 19.6 | 3.7 | 1.6 | 6.5 | 43.2* | 34.7 | -10.2
O=C(c1cccc(S(=O)(=O)NCc2ccccc2)c1)N1CCCCC1 | 5.6 | -21.7 | -3.0 | 7.8 | -17.1 | nt | nt
Cc1ccc(OCC(=O)Nc2ccc([N+](=O)[O-])cc2)cc1 | 11.6 | -9.1 | 10.5 | 5.2 | -9.5 | nt | nt
O=C(COC(=O)c1cccc(S(=O)(=O)N2CCCCC2)c1)NCc1ccccc1 | 3.2 | 3.1 | 10.6 | 8.0 | 16.8 | nt | nt
O=C(Cn1cc2c(n1)CCCC2)NCCCN1CCCC1 | 3.4 | -4.0 | -1.1 | 4.9 | 41.0* | 38.8 | -0.3
C#CCOCCOCCOCCNc1nc(N2CCN(C(=O)[C@H](CCCCN)n3cc([C@@H](N)[C@H](C)CC)nn3)CC2)nc(N2CCN(C(=O)[C@H](CCCCN)n3cc([C@@H](N)CC(N)=O)nn3)CC2)n1 | -1.3 | 1.4 | -1.2 | 0.6 | 44.1* | -0.3 | -3.0
O=C(O)CC1S/C(=N/N=C/c2ccc(-c3ccc(Cl)cc3[N+](=O)[O-])o2)NC1=O (stereo unspecified) | 11.9 | -8.3 | 12.9 | 7.5 | 52.1* | 29.0 | 4.5
CC[C@H]1C=C[C@@H](C(=O)NS(=O)(=O)c2ccc(C)cc2)N(C(C)=O)C1 | nt | 2.5 | nt | nt | nt | nt | nt
CCN(CC)C(=O)C1CCCN(C(=O)Nc2ccc3nsnc3c2)C1 (stereo unspecified) | 12.8 | 0.7 | -7.8 | 2.0 | 70.9* | 11.8 | 4.9
O=C(CSc1nnc(-c2cccs2)o1)c1cccc([N+](=O)[O-])c1 | nt | -11.4 | nt | nt | nt | nt | nt
COCCNC(=O)c1c(N)n(CCCn2ccnc2)c2nc3ccccc3nc12 | 3.5 | -2.7 | -7.8 | -2.9 | 93.9* | 26.6 | 10.9
CC(=O)Nc1ccc(C(=O)COC(=O)c2nc3nc(C)cc(C)n3n2)cc1 | 6.2 | -2.2 | -2.4 | 0.3 | 41.2* | 10.0 | 2.3
